# Bioassay records deposited in PubChem BioAssay by Broad Institute.
# CAL PDZ FP-1: human CAL PDZ-peptide interaction inhibition; Q9HD26; actives 0.02% (n = 330,000); purified CAL PDZ, TMR-peptide fluorescence polarization, 1 h; inhibition, % at 20 µM; AID 504414;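 active = highest replicate inhibition of at least 40%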
#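 Material: tagged CAL PDZ protein CerCALP, purified; buffer or medium: sodium phosphate/NaCl buffer pH 7.4 with TCEP, IgG, Thesit; also added: fluorescent TMR peptide probe; schedule: 1 h incubation at room temperature before polarization reading; technique: fluorescence polarization from S- and P-plane intensities, G-factor corrected; control set: unlabelled peptide and DMSO controls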
# ALR inh: human ALR oxidase inhibition via reduced H2O2. actives 3.8% (n = 290,000). AID 485317. inhibition, % (no concentration beside the values). P55789. purified ALR, DTT oxidation, H2O2 HRP-luminol luminescence;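 active = mean replicate inhibition above about 79%, with every replicate also reaching it, limit read from the data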
# Target sequence (P55789 whole entry, looked up): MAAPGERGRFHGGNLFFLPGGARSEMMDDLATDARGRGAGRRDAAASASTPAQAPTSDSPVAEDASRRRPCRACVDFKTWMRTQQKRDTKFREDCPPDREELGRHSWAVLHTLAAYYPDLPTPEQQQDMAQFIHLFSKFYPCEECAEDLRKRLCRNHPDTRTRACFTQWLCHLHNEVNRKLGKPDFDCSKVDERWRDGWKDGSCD
# Rtt109 Vps75: blocks Candida albicans Rtt109/Vps75 acetyltransferase activity | Q5AAJ8 | purified Rtt109/Vps75, ThioGlo CoA-SH fluorescence, 4 h | inhibition, % at 34.9 µM | actives 0.16% (n = 330,000) | AID 540336;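 active = inhibition of at least 50% in every replicate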
# CAL PDZ FP-2: CAL PDZ (human) peptide binding inhibition; actives 0.92% (n = 300,000); purified CAL PDZ, TMR-peptide fluorescence polarization, 1 h; inhibition, % at 24.9 µM; AID 602252;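 active = mean inhibition of at least 30% with at least half of replicates also reaching 30%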
# DYRK1A inh: blocks rat Dyrk1A kinase activity. Q63470. ADP-Glo luminescence, NFATc1 peptide. inhibition, % at 12.5 µM. actives 0.43% (n = 310,000); in the data active = inhibition above about 50%
# Numbers stand for hits; . = inactive; / = no result shown. Compounds with a hit are over-represented: about 4.3% of the library has one in this group of screens.
SMILES,CAL PDZ FP-1,ALR inh,Rtt109 Vps75,CAL PDZ FP-2,DYRK1A inh
COc1ccccc1N1CCN(/N=C/c2ccc(O)c(O)c2)CC1,/,99.6,/,/,/
C/C(=N/NC(=O)c1cc2ccccc2cc1O)C1C(=O)c2ccccc2C1=O,.,.,.,.,.
O=C(O)c1ccccc1-c1nc(-c2ccccc2)c(-c2ccccc2)[nH]1,.,.,.,.,.
O=C(Nc1nc2ccccc2[nH]1)c1cc2ccccc2o1,.,.,.,46,.
COc1ccc(Cl)cc1-c1n[nH]c(=S)n1C,.,89,.,/,.
Cc1ccc(NC(=O)CSc2nc(=O)cc(N)n2-c2ccccc2)cc1,.,/,.,.,.
COc1c(Cl)cc(-c2noc(C)c2C(=O)NC(C)C)cc1Cl,.,93,.,.,.
COc1ccc2sc(C)[n+](C)c2c1,.,.,.,.,.
Cc1nnc(Sc2nc3ccccc3o2)c2ccccc12,.,97.5,.,.,.
COc1cccc(CN2CCC(C(=O)N3CCC(C)CC3)CC2)c1,.,.,.,/,.
CCCCN(C/C=C/c1ccccc1OC)Cc1ccccc1,.,.,64,.,.
COc1ccc(S(=O)(=O)N(C(C)=O)c2ccc3oc(=O)sc3c2)cc1,.,/,.,89.4,/
Cc1ccc2nc(SCC(=O)NCc3ccco3)c(C)cc2c1,.,98,.,.,.
O=C(NCCN1CCN(c2cccc(Cl)c2)CC1)c1ccc(CSc2nc3ccncc3[nH]2)cc1,.,.,/,.,.
COc1cc(CN2CCNC(=O)C2CC(=O)NCCCN2CCOCC2)cc(OC)c1 (centres undefined),.,.,.,.,.
CC1CCc2sc3c(c2C1)c(=O)n(CC(=O)O)c(=O)n3Cc1ccc(Cl)cc1 (centres undefined),.,/,.,.,.
COc1ccc(OC)c(NC(=O)C2CCCN(S(=O)(=O)c3c(C)noc3C)C2)c1 (centres undefined),/,.,.,.,.
Cc1ccc(C2C3CSCC=C3C(C#N)=C(N)C2(C#N)C#N)cc1 (centres undefined),.,93.4,/,.,.
COCCNC(=O)C(=O)NCC1OCCN1S(=O)(=O)c1ccc(F)cc1 (centres undefined),.,.,.,34,.
CC(=O)Nc1ccc(N=Cc2ccc[nH]2)cc1,.,98,.,.,.
C=CCn1c(SCC(=O)Nc2ccc(NC(=O)c3ccco3)c(OC)c2)nnc1-c1ccncc1,.,99,.,.,.
COc1ccccc1-n1c(SCC(=O)Nc2ccccc2C)nc(O)cc1=O,.,.,.,.,.
C=CCNC(=O)c1c(Cl)cnn1-c1ccc(C)cc1,.,.,.,.,.
CCC1CCCCN1C(=O)CSc1nc(N)c(NC(=O)c2ccco2)c(=O)[nH]1 (centres undefined),.,85,.,/,.
Cc1cc(C)c(NC(=O)COC(=O)C2CCCCC2)c(C)c1,.,/,.,.,/
CCCc1[nH]nc2c1C(c1ccc(OCCN3CCOCC3)c(OC)c1)C(C#N)=C(N)O2 (centres undefined),.,.,.,.,.
O=C1c2ccsc2SCCN1Cc1ccc(F)cc1,/,.,.,39,.
Nc1nc(SCC(=O)N2CCCC2)[nH]c(=O)c1NC(=O)c1ccco1,.,/,.,.,.
